For one molecule, Ka and Kkin results are on record in ChEMBL document CHEMBL1134542, “Experimental precedent for the need to involve the primary hydration layer of DNA in lead drug design” (J Med Chem, 2001).

Common to all, as to format: nucleic-acid assay
The test system of test [1] is Nucleic Acid. The test is described as follows: Association constant for binding to AATT 28-mer AATT hairpin. The gist of the method: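 Fluorometric equilibrium titration at 20 °C in 50 mM Tris, 100 mM NaCl, pH 7.5. A fixed 0.7-1.6 nM dye in a silanized quartz cuvette was titrated with excess 28-mer T4-looped AATT hairpin (3.54 μM stock). The rise in fluorescence was fitted to the quadratic binding equation, with dilution taken into account. Above about 4 × 10^9 M^-1, dye concentration was an extra fitting parameter.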

In test [2] the test system is Nucleic Acid. The test is described as follows: Kinetically Defined Association Constant for 28-mer AATT hairpin. In outline:
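Stopped-flow fluorescence at 20 °C, pH 7.5 (50 mM Tris, 0.1 M NaCl). 2 nM dye was mixed with excess 28-mer AATT hairpin, with excitation at 366 nm and emission through a 418 nm cutoff filter. Inverse time constants from monoexponential traces versus concentration gave kon. koff came from dissociation with excess poly[d(A-5BrU)]. Kkin = kon/koff.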

Test [3] relates to Nucleic Acid. The test is described as follows: Association constant for binding to AATT duplex. The gist of the method:
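Fluorometric equilibrium titration at 20 °C in 50 mM Tris, 100 mM NaCl, pH 7.5. The fluorescence increase was fitted to the quadratic binding equation, with dilution corrected.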

For the molecule `CN1CCN(c2ccc3[nH]c(-c4ccc5[nH]c(-c6ccc(O)cc6)nc5c4)nc3c2)CC1`, the Ka in the test on Nucleic Acid [1] came out at 5.2e-08 M⁻¹; in the test with Nucleic Acid [3], 4.1e-08 M⁻¹. Further, the Kkin in the test on Nucleic Acid [2] turned out to be 5.9e-08 M⁻¹.
